Laboratory results: ChEMBL document CHEMBL3120154, “2-[N-Alkyl(R-phenyl)-aminomethyl]-3-phenyl-7-trifluoromethylquinoxalines as anticancer agents inhibitors of folate enzymes” (Eur J Med Chem, 2014)

Experiments:
Type in all cases: functional
[1] = Cytotoxicity against human OVCAR5 cells at 10^-4 M after 48 hrs by SRB assay; conditions: OVCAR-5, 48 h, read-out: GI
Method in brief: (§1)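 Second-stage screen in the 60-cell-line human tumor panel at NCI, over a 5-log range (100, 10, 1, 0.1, 0.01 micromolar). Cells were exposed to drug for 48 h and growth was estimated with a sulforhodamine B protein stain. The value is percent growth inhibition at each concentration.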

NCI/ADR-RES = assay: Cytotoxicity against human NCI/ADR-RES cells at 10^-4 M after 48 hrs by SRB assay; conditions: read-out: GI
Method in brief: (§2)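 Run in the NCI 60-cell-line screen after a three-line prescreen. Cells got a 48 h drug exposure; viability/growth was estimated with the sulforhodamine B protein assay. Growth inhibition (I%) was recorded at 100, 10, 1, 0.1 and 0.01 micromolar. Percent growth is relative to untreated control cells, and negative values indicate cell kill.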

SF-268 [2] = assay: Cytotoxicity against human SF268 cells assessed as cell growth at 10^-4 M after 48 hrs by alamar blue assay relative to untreated control; conditions: SF-268, 48 h, read-out: Activity
Method in brief: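 Three-cell-line prescreen at NCI. Each line was seeded and pre-incubated, then given a single concentration (10^-4 or 10^-5 M) and incubated for 48 h. The end-point was alamar blue. The value is percent growth of treated cells versus untreated control cells, with negative numbers indicating cell kill.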

TK-10 = assay: Cytotoxicity against human TK10 cells at 10^-4 M after 48 hrs by SRB assay; conditions: TK-10, 48 h, read-out: GI; method in brief: as §1
[3] = Cytotoxicity against human OVCAR4 cells at 10^-4 M after 48 hrs by SRB assay; conditions: OVCAR-4, 48 h, read-out: GI; method in brief: as §1
SF-268 [4] = assay: Cytotoxicity against human SF268 cells at 10^-4 M after 48 hrs by SRB assay; conditions: SF-268, 48 h, read-out: GI; method in brief: as §1
HT-29 = assay: Cytotoxicity against human HT-29 cells at 10^-4 M after 48 hrs by SRB assay; conditions: HT-29, 48 h, read-out: GI
Method in brief: (§3)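 Run by NCI on its 60-line human tumor cell panel, after a three-cell-line prescreen. Cells were exposed to drug for 48 h over a 5-log range: 100, 10, 1, 0.1 and 0.01 micromolar. Growth was estimated by sulforhodamine B (SRB) protein staining. Percent growth inhibition (I%) was recorded at each concentration relative to untreated control cells.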

NCI-H460 [5] = assay: Cytotoxicity against human NCI-H460 cells assessed as cell growth at 10^-4 M after 48 hrs by alamar blue assay relative to untreated control; conditions: NCI-H460, 48 h, read-out: Activity
Method in brief: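 Three-cell-line prescreen. Each line was inoculated and preincubated on a microtiter plate, then the agent was added at a single concentration (10^-4 or 10^-5 M) and incubated 48 h. Endpoint was measured with alamar blue, and growth is reported as a percentage of untreated control cells.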

[6] = Cytotoxicity against human UO31 cells at 10^-4 M after 48 hrs by SRB assay; conditions: UO-31, 48 h, read-out: GI; method in brief: as §1
HCT-15 = assay: Cytotoxicity against human HCT15 cells at 10^-4 M after 48 hrs by SRB assay; conditions: HCT-15, 48 h, read-out: GI; method in brief: as §3
SK-OV-3 = assay: Cytotoxicity against human SKOV3 cells at 10^-4 M after 48 hrs by SRB assay; conditions: SK-OV-3, 48 h, read-out: GI; method in brief: as §1
CAKI-1 = assay: Cytotoxicity against human Caki1 cells at 10^-4 M after 48 hrs by SRB assay; conditions: CAKI-1, 48 h, read-out: GI; method in brief: as §3
Malme-3M = assay: Cytotoxicity against human MALME-3M cells at 10^-4 M after 48 hrs by SRB assay; conditions: read-out: GI; method in brief: as §2
LOX IMVI = assay: Cytotoxicity against human LOXIMVI cells at 10^-4 M after 48 hrs by SRB assay; conditions: read-out: GI; method in brief: as §2
NCI-H322M = assay: Cytotoxicity against human NCI-H322M cells at 10^-4 M after 48 hrs by SRB assay; conditions: read-out: GI; method in brief: as §2
MDA-MB-435 = assay: Cytotoxicity against human MDA-MB-435 cells at 10^-4 M after 48 hrs by SRB assay; conditions: MDA-MB-435, 48 h, read-out: GI; method in brief: as §2
M14 = assay: Cytotoxicity against human M14 cells at 10^-4 M after 48 hrs by SRB assay; conditions: M14, 48 h, read-out: GI; method in brief: as §2
KM12 = assay: Cytotoxicity against human KM12 cells at 10^-4 M after 48 hrs by SRB assay; conditions: KM12, 48 h, read-out: GI; method in brief: as §2
NCI-H460 [7] = assay: Cytotoxicity against human NCI-H460 cells at 10^-4 M after 48 hrs by SRB assay; conditions: NCI-H460, 48 h, read-out: GI; method in brief: as §2
SN12C = assay: Cytotoxicity against human SN12C cells at 10^-4 M after 48 hrs by SRB assay; conditions: read-out: GI; method in brief: as §1
HOP-92 = assay: Cytotoxicity against human HOP92 cells at 10^-4 M after 48 hrs by SRB assay; conditions: HOP-92, 48 h, read-out: GI; method in brief: as §3
A549 = assay: Cytotoxicity against human A549 cells at 10^-4 M after 48 hrs by SRB assay; conditions: A549, 48 h, read-out: GI; method in brief: as §3
T47D = assay: Cytotoxicity against human T47D cells at 10^-4 M after 48 hrs by SRB assay; conditions: read-out: GI; method in brief: as §1
NCI-H23 = assay: Cytotoxicity against human NCI-H23 cells at 10^-4 M after 48 hrs by SRB assay; conditions: NCI-H23, 48 h, read-out: GI; method in brief: as §2
786-0 = assay: Cytotoxicity against human 786-0 cells at 10^-4 M after 48 hrs by SRB assay; conditions: 786-0, 48 h, read-out: GI; method in brief: as §3
OVCAR-8 = assay: Cytotoxicity against human OVCAR8 cells at 10^-4 M after 48 hrs by SRB assay; conditions: OVCAR-8, 48 h, read-out: GI; method in brief: as §1
SF-539 = assay: Cytotoxicity against human SF539 cells at 10^-4 M after 48 hrs by SRB assay; conditions: SF-539, 48 h, read-out: GI; method in brief: as §1
SK-MEL-5 = assay: Cytotoxicity against human SK-MEL-5 cells at 10^-4 M after 48 hrs by SRB assay; conditions: SK-MEL-5, 48 h, read-out: GI; method in brief: as §1
IGROV-1 = assay: Cytotoxicity against human IGROV1 cells at 10^-4 M after 48 hrs by SRB assay; conditions: IGROV-1, 48 h, read-out: GI; method in brief: as §3
SNB-19 = assay: Cytotoxicity against human SNB19 cells at 10^-4 M after 48 hrs by SRB assay; conditions: SNB-19, 48 h, read-out: GI; method in brief: as §1
NCI-H226 = assay: Cytotoxicity against human NCI-H226 cells at 10^-4 M after 48 hrs by SRB assay; conditions: NCI-H226, 48 h, read-out: GI; method in brief: as §2

| Structure (SMILES) | inhibition of growth at 100 µM [1] | inhibition of growth at 100 µM (NCI/ADR-RES) | growth at 100 µM (SF-268 [2]) | inhibition of growth at 100 µM (TK-10) | inhibition of growth at 100 µM [3] | inhibition of growth at 100 µM (SF-268 [4]) | inhibition of growth at 100 µM (HT-29) | growth at 100 µM (NCI-H460 [5]) | inhibition of growth at 100 µM [6] | inhibition of growth at 100 µM (HCT-15) | inhibition of growth at 100 µM (SK-OV-3) | inhibition of growth at 100 µM (LOX IMVI) | inhibition of growth at 100 µM (MDA-MB-435) | inhibition of growth at 100 µM (M14) | inhibition of growth at 100 µM (NCI-H460 [7]) | inhibition of growth at 100 µM (SN12C) | inhibition of growth at 100 µM (HOP-92) | inhibition of growth at 100 µM (A549) | inhibition of growth at 100 µM (T47D) | inhibition of growth at 100 µM (NCI-H23) | also measured |
| --- | --- | --- | --- | --- | --- | --- | --- | --- | --- | --- | --- | --- | --- | --- | --- | --- | --- | --- | --- | --- | --- |
| C#CCN(Cc1nc2cc(C(F)(F)F)ccc2nc1-c1ccccc1)c1ccc(OC(F)(F)F)cc1 | < 40% | < 40% | 21% | 64% | < 40% | 63% | 77% | 7% | 70% | 47% | < 40% | 102% | 86% | 76% | 78% | 83% | 109% | 60% | 70% | 60% | inhibition of growth at 100 µM (CAKI-1): 69%; inhibition of growth at 100 µM (Malme-3M): < 40%; inhibition of growth at 100 µM (NCI-H322M): 79%; inhibition of growth at 100 µM (KM12): 112%; inhibition of growth at 100 µM (786-0): 46%; inhibition of growth at 100 µM (OVCAR-8): 57%; inhibition of growth at 100 µM (SF-539): 161%; inhibition of growth at 100 µM (SK-MEL-5): 86%; inhibition of growth at 100 µM (IGROV-1): 81%; inhibition of growth at 100 µM (SNB-19): < 40% |
| C#CCN(Cc1nc2cc(C(F)(F)F)ccc2nc1-c1ccccc1)c1ccc(F)cc1 | 56% | 108% | 90% | 123% | 87% | 82% | 80% | 6% | 83% | 97% | 93% | 101% | 87% | 71% | 94% | 102% | 106% | 123% | 90% | 31% | inhibition of growth at 100 µM (NCI-H226): 71%; inhibition of growth at 100 µM (CAKI-1): 110%; inhibition of growth at 100 µM (Malme-3M): 129%; inhibition of growth at 100 µM (NCI-H322M): 123%; inhibition of growth at 100 µM (KM12): 124%; inhibition of growth at 100 µM (786-0): 132%; inhibition of growth at 100 µM (OVCAR-8): 96%; inhibition of growth at 100 µM (SF-539): 96%; inhibition of growth at 100 µM (SK-MEL-5): 180%; inhibition of growth at 100 µM (IGROV-1): 86%; inhibition of growth at 100 µM (SNB-19): 84% |
| C#CCN(Cc1nc2cc(C(F)(F)F)ccc2nc1-c1ccccc1)c1ccc(F)c(F)c1 | < 40% | 67% | 95% | 48% | < 40% | 91% | 70% | 18% | 73% | 82% | < 40% | 77% | 81% | 41% | 90% | 75% | 63% | 107% | 61% | 52% | inhibition of growth at 100 µM (NCI-H226): 51%; inhibition of growth at 100 µM (786-0): 44%; inhibition of growth at 100 µM (OVCAR-8): 98%; inhibition of growth at 100 µM (SF-539): 96%; inhibition of growth at 100 µM (SK-MEL-5): 144%; inhibition of growth at 100 µM (IGROV-1): 58%; inhibition of growth at 100 µM (SNB-19): 52% |
| C#CCN(Cc1nc2cc(C(F)(F)F)ccc2nc1-c1ccccc1)c1ccc(C)cc1 | 200% | 195% | 89% | 181% | 200% | 76% | 200% | 17% | 167% | 181% | 191% | 178% | 149% | 186% | 96% | 135% | 93% | 84% | 172% | 196% | inhibition of growth at 100 µM (NCI-H226): 145%; inhibition of growth at 100 µM (CAKI-1): 147%; inhibition of growth at 100 µM (Malme-3M): 160%; inhibition of growth at 100 µM (NCI-H322M): 180%; inhibition of growth at 100 µM (KM12): 161%; inhibition of growth at 100 µM (786-0): 184%; inhibition of growth at 100 µM (OVCAR-8): 77%; inhibition of growth at 100 µM (SF-539): 77%; inhibition of growth at 100 µM (SK-MEL-5): 158%; inhibition of growth at 100 µM (IGROV-1): 79%; inhibition of growth at 100 µM (SNB-19): 163% |
| CCN(Cc1nc2cc(C(F)(F)F)ccc2nc1-c1ccccc1)c1ccc(OC)c(OC)c1 | 152% | 84% | 0% | 109% | 76% | 99% | 97% | 0% | 145% | 171% | 83% | 200% | 183% | 194% | 97% | 189% | 184% | 177% | 120% | 158% | inhibition of growth at 100 µM (NCI-H226): 179%; inhibition of growth at 100 µM (CAKI-1): 117%; inhibition of growth at 100 µM (NCI-H322M): 96%; inhibition of growth at 100 µM (KM12): 153%; inhibition of growth at 100 µM (786-0): 191%; inhibition of growth at 100 µM (OVCAR-8): 174%; inhibition of growth at 100 µM (SF-539): 176%; inhibition of growth at 100 µM (SK-MEL-5): 191%; inhibition of growth at 100 µM (IGROV-1): 178%; inhibition of growth at 100 µM (SNB-19): 148% |
